Data from ChEMBL document CHEMBL1152384, “First steps in the direction of synthetic, allosteric, direct inhibitors of thrombin and factor Xa” (Bioorg Med Chem Lett, 2009).
Activity calls are given as the source filed them. No cut-off for these calls is given here.

Assays:
[1] = target: Prothrombin (Homo sapiens) (UniProt P00734); experiment: Inhibition of human thrombin assessed as residual activity at < 4.3 mM by spectrophotometry
Outline: (§1)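 Thrombin activity read spectrophotometrically as the initial rate of hydrolysis of the chromogenic substrate Spectrozyme TH, with and without benzofuran inhibitor. Residual activity is expressed relative to the uninhibited enzyme.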

[2] = target: Coagulation factor X (Homo sapiens) (UniProt P00742); experiment: Inhibition of human factor 10a assessed as residual activity at < 4.3 mM by spectrophotometry
Outline: (§2)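 Factor Xa activity followed by spectrophotometric measurement of the initial rate of hydrolysis of the chromogenic substrate S-2772, with and without benzofuran inhibitor. Residual activity is taken relative to the uninhibited enzyme.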

[3] = target: Coagulation factor X (Homo sapiens) (UniProt P00742); experiment: Inhibition of human factor 10a assessed as residual activity at 2.6 mM by spectrophotometry; outline: as §2
[4] = target: Prothrombin (Homo sapiens) (UniProt P00734); experiment: Inhibition of human thrombin assessed as residual activity at 2.9 mM by spectrophotometry; outline: as §1
[5] = target: Coagulation factor X (Homo sapiens) (UniProt P00742); experiment: Inhibition of human factor 10a assessed as residual activity at […] by spectrophotometry; outline: as §2
[6] = target: Prothrombin (Homo sapiens) (UniProt P00734); experiment: Inhibition of human thrombin assessed as residual activity at 400 uM by spectrophotometry; outline: as §1
[7] = target: Prothrombin (Homo sapiens) (UniProt P00734); experiment: Inhibition of human thrombin assessed as residual activity at 4.3 mM by spectrophotometry; outline: as §1
[8] = target: Coagulation factor X (Homo sapiens) (UniProt P00742); experiment: Inhibition of human factor 10a assessed as decrease in catalytic rate per uM of S-2772 hydrolysis at 2.6 mM by Michaelis-Menten analysis relative to control
Outline: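 Factor Xa kinetics: initial rates of S-2772 hydrolysis measured spectrophotometrically at pH 7.4 and 25 °C over a range of substrate levels, with and without inhibitor. The hyperbolic dependence of rate on substrate was fitted to obtain KM and VMAX. Catalytic rate was compared with the inhibitor-free reaction.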

Chain of Coagulation factor X (Homo sapiens) (P00742 41-179 limits assumed): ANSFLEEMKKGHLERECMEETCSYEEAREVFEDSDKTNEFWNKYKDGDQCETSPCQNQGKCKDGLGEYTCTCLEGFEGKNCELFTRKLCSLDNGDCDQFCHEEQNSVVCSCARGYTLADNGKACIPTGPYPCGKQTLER
Chain of Coagulation factor X (Homo sapiens) (P00742 235-488 limits assumed): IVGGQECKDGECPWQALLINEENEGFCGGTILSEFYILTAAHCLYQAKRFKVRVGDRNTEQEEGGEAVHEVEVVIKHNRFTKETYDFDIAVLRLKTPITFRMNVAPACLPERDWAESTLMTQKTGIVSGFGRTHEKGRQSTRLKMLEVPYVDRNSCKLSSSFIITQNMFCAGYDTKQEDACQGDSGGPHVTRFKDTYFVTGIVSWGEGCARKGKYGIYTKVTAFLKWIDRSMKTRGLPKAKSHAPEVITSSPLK

Compound	Activity [1]	Activity [2]	Activity [4] [%]	Activity [5]	Activity [6]	also measured
CCOC(=O)CCc1c(C)oc2cc(OC)c(O)cc12	inactive	inactive				
COc1cc2c(C(=O)O)c(C)oc2cc1OS(=O)(=O)O			> 40	Active	Active	Activity [3]: 86%; Activity [7]: Active; fold change (FC) [8]: 3.6
COc1cc2oc(C)c(CO)c2cc1O	inactive	inactive				
Cc1oc2cc(O)c(O)cc2c1C(=O)O			> 40	Active	Active	
CCOC(=O)c1c(C)oc2cc(OC)c(OS(=O)(=O)O)cc12	inactive	inactive				
COc1cc2oc(C)c(CCC(=O)O)c2cc1OS(=O)(=O)O			> 40	Active	Active	
CCOC(=O)c1c(C)oc2cc(O)c(O)cc12	inactive	inactive				
COc1cc2oc(C)c(C(=O)O)c2cc1OS(=O)(=O)O			> 40	Active	Active	Activity [3]: 42%
CCOC(=O)c1c(C)oc2cc(OC)c(O)cc12	inactive	inactive				
CCOC(=O)CCc1c(C)oc2cc(OC)c(OS(=O)(=O)O)cc12	inactive	inactive				
Cc1oc2cc(OS(=O)(=O)O)c(OS(=O)(=O)O)cc2c1C(=O)O			> 40	Active	Active	Activity [3]: 75%
CCOC(=O)c1c(C)oc2cc(OS(=O)(=O)O)c(OC)cc12	inactive	inactive				
CCOC(=O)c1c(C)oc2cc(O)c(OC)cc12	inactive	inactive				
COc1cc2oc(C)c(CCC(=O)O)c2cc1O			> 40	Active	Active	Activity [3]: > 40%
COc1cc2oc(C)c(COS(=O)(=O)O)c2cc1OS(=O)(=O)O	inactive	inactive				
CCOC(=O)c1c(C)oc2cc(OS(=O)(=O)O)c(OS(=O)(=O)O)cc12	inactive	inactive				
COc1cc2oc(C)c(C(=O)O)c2cc1O			> 40	Active	Active	
